SR-BI uptake up – activators of SR-BI mediated DiI-HDL uptake, primary screen, ldlA[mSR-BI] CHO cells, DiI fluorescence. 3 h; 100 = double the neutral-control signal. activation, % at 12.5 µM. 320,000 compounds, 0.096% hits. AID 504775, 2011;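 active = mean replicate activation of at least 60% and every replicate at or above 60%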;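 note: 0% = median plate neutral-control signal and 100% = twice that signal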
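Test system: SR-BI-overexpressing, LDLR-lacking CHO cells; Medium: Ham's F12 with 0.5% BSA, HEPES 25 mM, pH 7.4; Schedule: 3 h, 37 °C; Technique: bottom-read fluorescence, 550/595 nm.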
ATG4B inhibitor – ATG4B protease inhibitors, primary screen, biochemical, fluorescence, uHTS. ATG4B cleavage of LC3-PLA2, NBD-HPC fluorescence, 1 h. inhibition, % at 8.33 µM. 340,000 compounds, 0.51% hits. AID 504462, 2011; in the data active = inhibition above about 40%
CAL PDZ FP-1 – untagged CAL PDZ binding inhibitors, primary screen, biochemical, fluorescence polarization, HTS; Golgi-associated PDZ and coiled-coil motif-containing protein (Homo sapiens), Q9HD26; purified CAL PDZ, TMR-peptide fluorescence polarization, 1 h; inhibition, % at 24.9 µM; 300,000 compounds, 0.92% hits;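 active = mean inhibition of at least 30% with at least half of replicates also reaching 30%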;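 note: 0% = DMSO neutral control and 100% = excess unlabeled competitor peptide PRC23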
SR-BI DiI inh – inhibitors of SR-BI mediated HDL lipid uptake, primary screen, ldlA[mSR-BI] cells, fluorescence, single point; Scavenger receptor class B member 1 (Mus musculus), Q61009; ldlA[mSR-BI] CHO cells, DiI-HDL uptake fluorescence, 3 h; inhibition, % at 12.5 µM; 320,000 compounds, 0.96% hits; AID 488896, 2010;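 active = mean replicate inhibition of at least 70% and a set share of replicates each scoring 70 or more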;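 note: 0% = median of neutral control wells and 100% = median of positive control wells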
Target sequence (Q61009 whole entry, looked up): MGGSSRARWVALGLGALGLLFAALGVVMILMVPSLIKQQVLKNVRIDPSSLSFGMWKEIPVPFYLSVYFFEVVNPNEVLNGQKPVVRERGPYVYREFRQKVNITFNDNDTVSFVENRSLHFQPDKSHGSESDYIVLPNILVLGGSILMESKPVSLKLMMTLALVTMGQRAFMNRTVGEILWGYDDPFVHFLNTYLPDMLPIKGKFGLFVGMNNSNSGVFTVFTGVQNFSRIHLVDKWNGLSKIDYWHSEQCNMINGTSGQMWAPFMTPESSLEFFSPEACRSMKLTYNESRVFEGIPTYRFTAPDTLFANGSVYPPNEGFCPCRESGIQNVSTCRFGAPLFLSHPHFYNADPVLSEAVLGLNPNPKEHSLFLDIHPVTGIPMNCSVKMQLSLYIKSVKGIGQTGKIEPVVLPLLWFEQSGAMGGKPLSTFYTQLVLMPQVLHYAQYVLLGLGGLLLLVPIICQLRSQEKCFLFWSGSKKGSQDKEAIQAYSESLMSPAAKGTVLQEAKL
CAL PDZ FP-2 – CAL PDZ peptide-binding inhibitors, primary screen, biochemical, fluorescence polarization, Cer-tagged CAL PDZ, HTS. Golgi-associated PDZ and coiled-coil motif-containing protein (Homo sapiens), Q9HD26. inhibition, % at 20 µM. purified CAL PDZ, TMR-peptide fluorescence polarization, 1 h. 330,000 compounds, 0.02% hits;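 active = highest replicate inhibition of at least 40%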;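 note: plate controls were DMSO neutral control wells for no effect and unlabeled competitor peptide control wells for full effect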
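material = purified tagged CAL PDZ domain construct (CerCALP) | compound dosing = 20 µM, one dose | times = 1 h at RT | measured by = fluorescence polarization from S- and P-plane intensities, G-factor corrected | read-out = inhibition from polarization loss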
* hit, by the source's call; x = no result given. Most compounds without a hit are left out; they make up all but 2.3% or so of the library.

SMILES	SR-BI uptake up	ATG4B inhibitor	CAL PDZ FP-1	SR-BI DiI inh	CAL PDZ FP-2
COc1ccccc1Nc1nc(-c2sc(NC(=O)c3ccccc3)nc2C)cs1	-59.2	12.6	-5.2	59.2	0.8
Cc1ccc(S(=O)(=O)Nc2ccc3c(c2)C(=O)N([C@H](C)CO)C[C@H](C)[C@@H](CN(C)Cc2ccc(-c4ccccc4)cc2)O3)cc1	76.0*	-14.5	-4.2	-76.0	-0.5
CCOC(=O)C1CCCN(C(=O)CN2C(=O)NC(C)(c3ccc4ccccc4c3)C2=O)C1 (stereo not given)	-19.5	0.5	0.1	19.5	-1.6
Cc1ccc(S(=O)(=O)CCC(=O)OCC(=O)Nc2cc(S(=O)(=O)N3CCOCC3)ccc2C)cc1	13.6	-5.6	-10.2	-13.6	-1.7
COC(=O)Cn1c(=NC(=O)c2ccc(OC)cc2)sc2cc(OC)ccc21	-70.9	-9.1	-3.7	70.9*	-2.7
Cc1cccc(NC(=S)N2CCN(C(=O)C3CCCO3)CC2)c1 (stereo not given)	10.1	-7.8	66.9*	-10.1	-1.5
CN(C)CCCNC(=S)Nc1ccc(Oc2ccccc2)cc1	1.5	7.2	61.1*	-1.5	0.8
COc1ccc(C(=O)Nc2ccccc2N2CCOCC2)cc1Br	-79.9	0.2	-7.1	79.9*	x
O=C(Cc1ccc(NC(=O)C2CCCN(C(=O)C3CCCC3)C2)cc1)Nc1cccc(C(=O)N2CCCCC2)c1 (stereo not given)	-73.3	-5.8	0.5	73.3*	-1.6
CC(=O)N(c1ccc(C)cc1)S(=O)(=O)c1ccc(Cl)cc1	5.8	-7.9	45.9*	-5.8	-0.9
O=C1CC(=O)N(Cc2ccco2)C(=O)N1	11.0	-1.9	1.0	-11.0	0.4
O=C(COC(=O)COc1ccccc1[N+](=O)[O-])NCc1ccc2c(c1)OCO2	6.3	-7.2	0.3	-6.3	0.3
COc1ccc(C2OC(=O)CC2C(=O)NCc2ccc(C)cc2)cc1OC (stereo not given)	6.8	4.9	2.4	-6.8	-2.2
COc1cc(Cl)ccc1OCc1cc(C(=O)N(C)CCc2cnn(C)c2)no1	-17.2	-8.1	-4.9	17.2	-2.7
Cc1nc(N2CCC(C)CC2)c2nnn(Cc3ccccc3)c2n1	-81.5	-0.9	-1.4	81.5*	-3.1
O=C(CSc1nnc(SCc2ccc(Cl)cc2)s1)c1ccc2c(c1)OCO2	41.2	12.8	-3.4	-41.2	-2.5
Cc1cc(C)n(Cc2ccc(C(=O)N/N=C/c3ccc(-c4ccc([N+](=O)[O-])cc4)o3)o2)n1	-103.5	-2.5	-1.4	103.5*	-1.6
O=C(Nc1ccc(Cl)c(Cl)c1)N1CCSCC1	319.7*	-10.6	2.7	-319.7	x
COc1ccccc1C(=O)Nc1cccc(NC(=O)c2ccccc2OC)n1	-31.9	-7.9	-0.9	31.9	-1.0
CCN(CC)CC(=O)Nc1sc(C)c(C)c1C(=O)c1ccc(C)cc1	-10.8	2.0	-6.1	10.8	0.1
COc1cc(OC)cc(-c2cc3ccc(OC)cc3cn2)c1	-90.3	-3.4	-1.6	90.3*	-0.4
CCN(CC)c1ccc(CNc2nc3ccccc3n2CCN2CCCCC2)cc1	-4.5	27.1	42.6*	4.5	-0.4
Nc1ccc(C(=O)NN2C(=O)[C@H](Cl)C2c2ccc(Cl)cc2)cc1 (stereo not given in full)	-50.6	12.1	-4.3	50.6	-0.8
CCN1C(=O)C(=O)N(CC(=O)N2CCN(c3ccccc3)CC2)C1=O	8.7	-0.2	9.0	-8.7	-1.1
O=C(CN1C(=O)c2ccccc2S1(=O)=O)NCCc1ccc(F)cc1	18.8	7.2	-0.3	-18.8	0.1
O=C1CCC(C2CCc3cc(O)ccc3C2)C1 (stereo not given)	-12.9	-11.8	-3.1	12.9	-0.2
CC(=O)c1c(C)oc2ccc(NS(=O)(=O)c3cccs3)cc12	-10.7	-1.8	1.0	10.7	-2.3
CCOC(=O)c1cc([N+](=O)[O-])cc([N+](=O)[O-])c1Sc1ncnc2nc[nH]c12	4.5	1.9	-2.5	-4.5	1.3
